Compound activity (PubChem BioAssay)
dFosB act: enhances mouse delta FosB homodimer DNA binding | P13346 | AID 493131 | activation, % at 25 µM | purified delta FosB, TAMRA-CDK5 oligo fluorescence polarization; percent of positive-control signal above neutral wells | 0.99% of 340,000 active;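 active = mean activation above about 17%, with every replicate also reaching it, limit read from the data, passing the limit was not always enough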
Target sequence (P13346 whole entry, looked up): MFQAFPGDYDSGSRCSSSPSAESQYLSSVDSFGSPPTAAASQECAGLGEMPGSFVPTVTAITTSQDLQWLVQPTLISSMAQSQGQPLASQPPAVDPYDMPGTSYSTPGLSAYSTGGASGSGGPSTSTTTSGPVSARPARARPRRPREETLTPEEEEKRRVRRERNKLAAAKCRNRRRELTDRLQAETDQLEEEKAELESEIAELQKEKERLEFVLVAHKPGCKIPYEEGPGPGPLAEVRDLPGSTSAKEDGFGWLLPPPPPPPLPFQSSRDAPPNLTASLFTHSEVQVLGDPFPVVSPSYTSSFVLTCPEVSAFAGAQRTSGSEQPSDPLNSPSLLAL
CDK5 p35 inh: CDK5/p35 (human) kinase inhibition; Recombinant CDK5/p35, ADP-Glo luminescence, 60 min; inhibition, % at 10 µM; Q00535+Q15078; 0.01% of 330,000 active; AID 488839;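 active = highest replicate inhibition of at least 50% and at least 75% of replicates reaching 50%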;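 note: plate controls were DMSO neutral control for no effect and GW8510 at 10 µM for full effect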
INS-1E GSIS act: primary screen for activators of insulin secretion dependent on glucose, INS-1E cells, GLuc reporter luminescence. INS-1E GLuc reporter insulin secretion, 2-3 h. activation, % at 16.6 µM. 0.61% of 370,000 active. AID 743287;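 active = lowest replicate activation of at least 40%, so every replicate reaches that level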;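 note: 0% = median of neutral control wells and 100% = median of IBMX positive control wells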
Env fusion inh: inhibitors of HIV Env-mediated cell fusion | AID 651610 | HeLa-JRFL Env/CEM21 cell fusion, luciferase | inhibition, % at 12.3 µM | 1.1% of 360,000 active;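 active = mean replicate inhibition score of at least 50 and every replicate individually at or above 50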;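 note: 0% = plate neutral controls and 100% = maraviroc near 300 nM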
PAX8 inh HTS: inhibitors of PAX8 transcriptional activity in RMG-I cells | AID 652154 | 1.2% of 360,000 active | inhibition, % at 12.6 µM | RMG-I TPO-luciferase reporter, SteadyGlo, 24 h;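 active = mean replicate inhibition at least 60% with every replicate also reaching 60%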;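 note: luciferase light reporting Pax8 driven TPO promoter activity; plate controls were median of neutral control wells for no effect and mitoxantrone controls for full effect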
Cneo AK release: causes C. neoformans cell lysis. adenylate kinase release luminescence, 4 h; normalised: neutral wells 0, clomiphene wells 100. lysis activity, % at 15 µM. 0.2% of 360,000 active. AID 651654;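 active = mean lysis activity across replicates of at least 80%, whatever share of replicates individually reach that level; inactive = mean lysis activity below 80%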
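Assay system: C. neoformans cells. Amount: yeast cell density of 5 × 10^6 cells/mL. Technique: AK luminescence. Buffer or medium: YPD. Times: static 4 h at 37 °C with compound, 1 h detection. Dosing: single-point compound dose. Read-out: lysis from increased AK signal.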
* hit, by the source's call; [ ] = dose if it differs, or a comment. Rows were chosen to be rich in hits. Some 2.9% of all compounds tested hit in one or more screens of this group.

`Cc1ccc(S(=O)(=O)Nc2ccc3c(c2)C(=O)N([C@H](C)CO)C[C@@H](C)[C@@H](CN(C)Cc2ccccc2)OCCCC[C@H](C)O3)cc1` gave INS-1E GSIS act -23.3, Env fusion inh 26.7[16.7 µM], PAX8 inh HTS 39.8 and Cneo AK release 0.0.
`Cc1ccc(C(=O)O/N=C(\N)c2ccccn2)cc1` gave dFosB act 1.4, CDK5 p35 inh 31.7, INS-1E GSIS act 3.7, Env fusion inh 62.4*, PAX8 inh HTS 105.1* and Cneo AK release -10.4.
Screening CC(C)CC(COCc1ccc(Cl)cc1)N1CCN(C(=O)c2cccc(C(F)(F)F)c2)CCC1=O (stereo not given) returned dFosB act -17.5, CDK5 p35 inh 0.1, INS-1E GSIS act -8.8, Env fusion inh -4.7, PAX8 inh HTS -1.4 and Cneo AK release 1.9.
CC1C=NC(S(=O)(=O)N2CC[C@H]3[C@@H](CO)N(C)c4ccc(C5=CCCCC5)cc4[C@H]32)=N1 (stereo not given in full) was read as INS-1E GSIS act -20.9, PAX8 inh HTS -21.1 and Cneo AK release 58.1.
For O=C(C[C@H]1C[C@@H]2c3cc(NC(=O)Nc4ccc(C(F)(F)F)cc4)ccc3O[C@@H]2[C@H](CO)O1)NCCc1ccccc1 the results were INS-1E GSIS act -1.1, Env fusion inh 24.2[16.7 µM], PAX8 inh HTS 37.0 and Cneo AK release -3.4.
Screening O=C(C[C@H]1C[C@H]2c3cc(NC(=O)c4ccc5c(c4)OCO5)ccc3O[C@H]2[C@H](CO)O1)NCc1ccc(Oc2ccccc2)cc1 returned INS-1E GSIS act 3.0, Env fusion inh 73.1*[16.7 µM], PAX8 inh HTS -4.2 and Cneo AK release 5.4.
CCCNC(=O)N1CC2(CN(C(C)=O)C2)c2c(n(C)c3cc(OC)ccc23)[C@@H]1CO was read as INS-1E GSIS act 49.6.
Screening C[C@H]1CN([C@@H](C)CO)S(=O)(=O)c2ccc(C3=CCCCC3)cc2O[C@H]1CN(C)S(=O)(=O)c1cn(C)cn1 returned INS-1E GSIS act -11.1, PAX8 inh HTS -3.4 and Cneo AK release -3.1.
`CCc1cccc(NC(=O)C2CCCN2S(=O)(=O)c2ccc3c(c2)CC(C)N3C(C)=O)c1` (stereo not given) gave dFosB act -5.7, CDK5 p35 inh 0.6, INS-1E GSIS act -12.2, Env fusion inh 60.9*, PAX8 inh HTS 10.6 and Cneo AK release 8.5.
Screening Cc1ccc(NC(=O)Cn2cc(C(=O)C3CC3)c3ccccc32)c(C)c1 returned dFosB act -6.5, CDK5 p35 inh -2.7, INS-1E GSIS act -1.6, Env fusion inh -54.5, PAX8 inh HTS -4.0 and Cneo AK release 0.3.
Screening O=C(Nc1ccc(F)cc1)N1C[C@H]2[C@@H](c3ccccc31)[C@H](CO)N2C(=O)Cc1ccccn1 returned INS-1E GSIS act -7.3, PAX8 inh HTS 15.3 and Cneo AK release -5.1.
For CCOC(=O)/C=C(\C)Sc1cc(O)c2ccccc2c1O the results were dFosB act -18.2, CDK5 p35 inh -1.0, INS-1E GSIS act -8.3, Env fusion inh 11.4, PAX8 inh HTS 35.2 and Cneo AK release -10.7.
Screening COc1ccc(/C=C\C(=O)NCC(=O)N/N=C/c2cccc(OC)c2O)cc1 returned dFosB act 46.5*, CDK5 p35 inh 3.1, INS-1E GSIS act 7.8, Env fusion inh 0.2, PAX8 inh HTS 1.3 and Cneo AK release 18.4.
`CCOc1ccccc1CNC(=O)C1CCCN(c2nnc(C)c3c(C)n(-c4ccccc4)nc23)C1` (stereo not given) gave dFosB act 6.0, CDK5 p35 inh -0.7, INS-1E GSIS act 9.6, Env fusion inh 33.0, PAX8 inh HTS 80.7* and Cneo AK release -1.4.
`O=C(CCC(=O)Nc1ccc(Br)cc1)N/N=C/c1ccccc1O` gave dFosB act 28.9*, CDK5 p35 inh 0.7, INS-1E GSIS act -31.2, Env fusion inh -5.3, PAX8 inh HTS 16.6 and Cneo AK release 0.4.
`C[C@@H](O)C#Cc1ccc2c(c1)O[C@H](CN(C)C(=O)CC1CC1)[C@@H](C)CN([C@@H](C)CO)S2(=O)=O` gave INS-1E GSIS act 7.5, Env fusion inh -21.4[16.7 µM] and Cneo AK release -6.6.
Screening Cc1ccc(S(=O)(=O)N(C)C[C@@H]2Oc3ccc(NC(=O)Cc4ccccc4)cc3CC(=O)N([C@H](C)CO)C[C@@H]2C)cc1 returned INS-1E GSIS act -21.5, Env fusion inh 77.0*[16.7 µM], PAX8 inh HTS 28.8 and Cneo AK release -2.3.
For C[C@H](CO)N1C[C@H](C)[C@H](CN(C)CC2CCCCC2)Oc2c(NC(=O)Nc3ccc(F)cc3)cccc2C1=O the results were INS-1E GSIS act -8.9, Env fusion inh -60.8[16.7 µM], PAX8 inh HTS -2.7 and Cneo AK release -10.3.
For COc1ccc(NC(=O)Nc2ccc3c(c2)CC(=O)N([C@@H](C)CO)C[C@H](C)[C@@H](CN(C)Cc2ccc(C(F)(F)F)cc2)O3)cc1 the results were INS-1E GSIS act 1.6, Env fusion inh 47.5[16.7 µM], PAX8 inh HTS 69.7* and Cneo AK release 4.3.
For CO[C@@H]1CN(C)C(=O)c2ccc(NC(=O)C3CC3)cc2OC[C@H](C)N(Cc2ccc(F)cc2)C[C@H]1C the results were INS-1E GSIS act -32.4, PAX8 inh HTS 43.7 and Cneo AK release 86.0*.
O=S(=O)(Cc1ccccc1)NCC[C@@H]1CC[C@H](NS(=O)(=O)c2ccccc2)[C@H](CO)O1 was read as INS-1E GSIS act 4.2, Env fusion inh 13.1[16.7 µM], PAX8 inh HTS -14.2 and Cneo AK release -3.2.
Screening Nc1ccc(-c2nc3ccc(N)cc3[nH]2)cc1 returned dFosB act -23.3, CDK5 p35 inh -2.1, INS-1E GSIS act -3.9, Env fusion inh -24.6 and PAX8 inh HTS 45.3.
For C[C@@H]1CN([C@@H](C)CO)C(=O)c2cc(/C=C/c3ccccc3)cnc2O[C@H]1CN(C)C(=O)C1CCOCC1 the results were INS-1E GSIS act -9.0, Env fusion inh 14.5[16.7 µM], PAX8 inh HTS -11.5 and Cneo AK release -5.7.
`Cn1cnc(S(=O)(=O)N2CCCCN3[C@H](CO)[C@H](c4ccc(C5=CCCC5)cc4)[C@@H]3C2)c1` gave PAX8 inh HTS -24.3 and Cneo AK release -0.4.
For O=c1cc(CN2CCCCCC2)nc2sccn12 the results were dFosB act -8.0, CDK5 p35 inh 1.5, INS-1E GSIS act 6.7, Env fusion inh 3.1 and PAX8 inh HTS -13.7.
For Cc1cc(NC(=O)COC(=O)CCS(=O)(=O)c2ccc(C)c(C)c2)no1 the results were dFosB act -7.6, CDK5 p35 inh -0.5, INS-1E GSIS act 8.5, Env fusion inh 4.0, PAX8 inh HTS 10.9 and Cneo AK release 2.0.
CO[C@@H]1CC[C@H]2CCOc3c(C#N)cccc3C(=O)N(C)[C@H](C)C(=O)N(C)C[C@@H]1O2 was read as INS-1E GSIS act -9.4, Env fusion inh -1.9[16.7 µM], PAX8 inh HTS 6.8 and Cneo AK release -0.2.
Screening COCC#Cc1ccc([C@H]2[C@@H](CO)N3C(=O)CN(C(=O)Nc4cc(F)ccc4F)C[C@@H]23)cc1 returned INS-1E GSIS act 12.9.
For Cc1ccc(-c2c[n+](Cc3ccc(Cl)c(Cl)c3)c3n2CCC3)cc1 the results were dFosB act 6.1, CDK5 p35 inh 0.6, INS-1E GSIS act -37.2, Env fusion inh 18.0 and PAX8 inh HTS 79.7*.
